Converted amounts (≈) assume the structure as drawn.
Key:
Format in all cases: functional
Cryptococcus neoformans = test: Antifungal activity against Cryptococcus neoformans by disc diffusion method
Summary of the method: (§1)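 Fungi were screened first by disc diffusion on corn meal agar, with M-3 broth susceptibility test medium. MIC was then determined by broth dilution.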

Candida albicans = test: Antifungal activity against Candida albicans by disc diffusion method; summary of the method: as §1
Aspergillus fumigatus = test: Antifungal activity against Aspergillus fumigatus by disc diffusion method; summary of the method: as §1
Talaromyces marneffei = test: Antifungal activity against Penicillium marneffei by disc diffusion method; summary of the method: as §1
Mucor = test: Antifungal activity against Mucor sp. by disc diffusion method; summary of the method: as §1
Streptococcus = test: Antibacterial activity against Streptococcus group D after 18 to 24 hrs by disc diffusion method
Summary of the method: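 Kirby-Bauer disc diffusion: sterile 6 mm filter-paper discs impregnated with compound at 1.5, 1.1, 0.57, 0.28, 0.14 and 0.07 per mL. Discs showing zones were followed by broth dilution: doubling dilutions in 50% DMSO–H2O, inoculum to 0.5 McFarland, 37 °C for 18–24 h. MIC was the lowest dilution preventing visible turbidity. The initial solution (12.5% DMSO) was not scored.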

Row | Structure (SMILES) | MIC (Cryptococcus neoformans) [µM] | MIC (Candida albicans) [µM] | MIC (Aspergillus fumigatus) [µM] | MIC (Talaromyces marneffei) [µM] | MIC (Mucor) [µM] | MIC (Streptococcus) [µM]
1 | Nc1cccc2c1ncn2[C@@H]1O[C@H](CSCCC(=O)O)[C@@H](O)[C@H]1O | 0.75 (≈ 0.265 µg/mL) | 0.75 (≈ 0.265 µg/mL) | 0.75 (≈ 0.265 µg/mL) | 0.75 (≈ 0.265 µg/mL) | 0.75 (≈ 0.265 µg/mL) | 0.38 (≈ 0.134 µg/mL)
2 | C=CCSC[C@H]1O[C@@H](n2c(CC)nc3c([N+](=O)[O-])cccc32)[C@H](O)[C@@H]1O | 2 (≈ 0.759 µg/mL) | 2 (≈ 0.759 µg/mL) | 2 (≈ 0.759 µg/mL) | 2 (≈ 0.759 µg/mL) | 2 (≈ 0.759 µg/mL) | –
3 | C=CCSC[C@H]1O[C@@H](n2cnc3c([N+](=O)[O-])cccc32)[C@H](O)[C@@H]1O | 0.38 (≈ 0.134 µg/mL) | 0.38 (≈ 0.134 µg/mL) | 0.38 (≈ 0.134 µg/mL) | 0.38 (≈ 0.134 µg/mL) | 0.38 (≈ 0.134 µg/mL) | 1.25 (≈ 0.439 µg/mL)
4 | Nc1ncnc2c1ncn2[C@@H]1O[C@H](CSCCC(=O)O)[C@@H](O)[C@H]1O | 1.5 (≈ 0.533 µg/mL) | 1.5 (≈ 0.533 µg/mL) | 1.5 (≈ 0.533 µg/mL) | 1.5 (≈ 0.533 µg/mL) | 1.5 (≈ 0.533 µg/mL) | 0.755 (≈ 0.268 µg/mL)
5 | CCOC(=O)CCSC[C@H]1O[C@@H](n2cnc3c(N)cccc32)[C@H](O)[C@@H]1O | 0.38 (≈ 0.145 µg/mL) | 0.38 (≈ 0.145 µg/mL) | 0.38 (≈ 0.145 µg/mL) | 0.38 (≈ 0.145 µg/mL) | 0.38 (≈ 0.145 µg/mL) | 0.19 (≈ 0.0725 µg/mL)
6 | OC(Cn1cncn1)(Cn1cncn1)c1ccc(F)cc1F [FLUCONAZOLE] | 0.52 (≈ 0.159 µg/mL) | 0.52 (≈ 0.159 µg/mL) | 0.52 (≈ 0.159 µg/mL) | 0.52 (≈ 0.159 µg/mL) | 0.52 (≈ 0.159 µg/mL) | –
7 | Clc1ccc(COC(Cn2ccnc2)c2ccc(Cl)cc2Cl)c(Cl)c1 (stereo not given) [MICONAZOLE] | 0.77 (≈ 0.32 µg/mL) | 0.77 (≈ 0.32 µg/mL) | 0.77 (≈ 0.32 µg/mL) | 0.77 (≈ 0.32 µg/mL) | 0.77 (≈ 0.32 µg/mL) | –
8 | CN[C@H](CC(C)C)C(=O)N[C@H]1C(=O)N[C@@H](CC(N)=O)C(=O)N[C@H]2C(=O)N[C@H]3C(=O)N[C@H](C(=O)N[C@H](C(=O)O)c4cc(O)cc(O)c4-c4cc3ccc4O)[C@H](O)c3ccc(c(Cl)c3)Oc3cc2cc(c3O[C@@H]2O[C@H](CO)[C@@H](O)[C@H](O)[C@H]2O[C@H]2C[C@](C)(N)[C@H](O)[C@H](C)O2)Oc2ccc(cc2Cl)[C@H]1O [VANCOMYCIN] | – | – | – | – | – | 0.78 (≈ 1.13 µg/mL)

— ChEMBL document CHEMBL1140527, “Synthesis and antimicrobial activity of some novel nucleoside analogues of adenosine and 1,3-dideazaadenosine” (2007)
